How the values were obtained:
[1] = biological target: Delta-type opioid receptor (Homo sapiens, UniProt P41143); experiment: Displacement of [3H]DPDPE from cloned human delta opioid receptor
[2] = biological target: Mu-type opioid receptor (Homo sapiens, UniProt P35372); experiment: Displacement of [3H]DAMGO from cloned human mu opioid receptor
[3] = biological target: Opioid receptors; mu & delta (Homo sapiens) (UniProt P41143+P35372); experiment: Selectivity for delta opioid receptor over mu opioid receptor; format: protein assay
Opioid receptors; mu & delta (Homo sapiens), sequence (P35372 whole entry, looked up): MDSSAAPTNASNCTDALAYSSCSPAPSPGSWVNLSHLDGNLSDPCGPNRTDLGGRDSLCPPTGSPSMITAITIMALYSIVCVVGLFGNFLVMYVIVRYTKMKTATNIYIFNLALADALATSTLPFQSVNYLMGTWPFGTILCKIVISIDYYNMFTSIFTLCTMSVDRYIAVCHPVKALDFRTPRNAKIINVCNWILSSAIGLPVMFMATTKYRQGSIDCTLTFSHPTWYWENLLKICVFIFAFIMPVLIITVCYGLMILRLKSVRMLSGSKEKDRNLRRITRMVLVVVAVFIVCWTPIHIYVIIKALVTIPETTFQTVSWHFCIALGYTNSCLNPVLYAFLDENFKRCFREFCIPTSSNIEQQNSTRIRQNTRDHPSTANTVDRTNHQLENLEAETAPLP
Opioid receptors; mu & delta (Homo sapiens), sequence (P41143 whole entry, looked up): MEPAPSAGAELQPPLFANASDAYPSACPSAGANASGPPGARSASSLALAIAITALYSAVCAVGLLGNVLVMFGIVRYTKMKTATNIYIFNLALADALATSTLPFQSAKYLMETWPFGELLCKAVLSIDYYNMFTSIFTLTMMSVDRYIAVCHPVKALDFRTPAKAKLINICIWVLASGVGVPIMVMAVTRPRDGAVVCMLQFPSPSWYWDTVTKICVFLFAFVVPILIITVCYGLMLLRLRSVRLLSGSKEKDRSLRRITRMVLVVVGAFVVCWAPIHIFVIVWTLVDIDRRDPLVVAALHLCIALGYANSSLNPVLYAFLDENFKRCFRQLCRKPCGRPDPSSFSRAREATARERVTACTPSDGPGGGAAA

[4] = biological target: Kappa-type opioid receptor (Homo sapiens, UniProt P41145); experiment: Displacement of [3H]U-69593 from cloned human kappa opioid receptor
Kappa-type opioid receptor, sequence (P41145 whole entry): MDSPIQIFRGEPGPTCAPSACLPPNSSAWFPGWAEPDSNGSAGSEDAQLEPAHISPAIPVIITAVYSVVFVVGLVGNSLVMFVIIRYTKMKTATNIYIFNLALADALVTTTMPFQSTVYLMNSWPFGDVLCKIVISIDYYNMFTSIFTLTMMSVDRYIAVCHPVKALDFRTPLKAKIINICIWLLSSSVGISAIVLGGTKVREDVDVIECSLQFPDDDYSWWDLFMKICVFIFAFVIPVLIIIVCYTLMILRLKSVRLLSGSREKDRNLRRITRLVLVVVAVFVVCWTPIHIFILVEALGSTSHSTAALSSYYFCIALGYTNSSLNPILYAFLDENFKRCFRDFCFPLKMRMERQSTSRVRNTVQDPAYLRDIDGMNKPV

[5] = species: Mus musculus; experiment: Anxiolytic activity in mouse assessed as lowest active dose by neonatal ultrasonic vocalization test; format: functional
How it was run: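 Neonatal mice; read-out is the number and duration of ultrasonic calls. The value is the lowest dose tested that gave a statistically significant reduction in calls.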

[6] = species: Mus musculus; experiment: Decrease in duration of immobility in mouse assessed as lowest active dose by tail suspension test
[7] = biological target: Opioid receptors; delta & kappa (Homo sapiens) (UniProt P41145+P41143); experiment: Selectivity for delta opioid receptor over kappa opioid receptor; format: protein assay
Opioid receptors; delta & kappa (Homo sapiens), sequence (P41143 whole entry, looked up): as the sequence (P41143 whole entry, looked up) above
Opioid receptors; delta & kappa (Homo sapiens), sequence (P41145 whole entry, looked up): as the sequence (P41145 whole entry) above

Delta-type opioid receptor, sequence (P41143 whole entry): as the sequence (P41143 whole entry, looked up) above
Mu-type opioid receptor, sequence (P35372 whole entry): as the sequence (P35372 whole entry, looked up) above

| Compound | Ki [1] | Ki [2] | Ratio Ki [3] | Ki [4] | other results |
| --- | --- | --- | --- | --- | --- |
| COC(=O)c1cccc(Cn2ccnc2C2(c3ccccc3)CCN(C(=O)c3ccccc3)CC2)c1 | 0.085 µM | > 0.465 µM | > 5.5 |  |  |
| O=C(c1ccccc1)N1CCC(c2ccccc2)(c2nccn2Cc2ccccc2)CC1 |  | > 4.65 µM |  | 0.124 µM | Activity [5]: < 1 mg/kg; Activity [6]: 10 mg/kg |
| CC(C)(C)OC(=O)N1CCC(c2ccccc2)(c2nccn2Cc2ccccc2)CC1 |  | > 0.465 µM |  | 0.084 µM |  |
| COCC(=O)N1CCC(c2ccccc2)(c2nccn2Cc2ccc(C(=O)OC)cc2)CC1 |  | > 4.65 µM |  | 0.065 µM |  |
| CCCCOC(=O)N1CCC(c2ccccc2)(c2nccn2Cc2ccccc2)CC1 |  | > 0.465 µM |  | 0.188 µM |  |
| CCOC(=O)N1CCC(c2ccccc2)(c2nccn2Cc2cccc(OC)c2)CC1 |  | > 4.65 µM |  | 0.366 µM |  |
| CCOC(=O)N1CCC(c2ccccc2)(c2nccn2Cc2ccc(O)cc2)CC1 |  | > 0.465 µM |  | 0.108 µM |  |
| CC(=O)N1CCC(c2ccccc2)(c2nccn2Cc2ccccc2)CC1 |  | > 0.465 µM |  | 1.01 µM |  |
| CCOC(=O)N1CCC(c2ccccc2)(c2nccn2Cc2ccc(F)cc2)CC1 | 0.051 µM | > 0.465 µM | > 6.5 |  |  |
| CC(C)C(=O)N1CCC(c2ccccc2)(c2nccn2Cc2ccccc2)CC1 | 0.048 µM | > 0.465 µM | > 10 | 0.621 µM | Ratio Ki [7]: 13 |
| Cc1cc(C)cc(C(=O)N2CCC(c3ccccc3)(c3nccn3Cc3ccccc3)CC2)c1 |  | > 0.465 µM |  | 0.284 µM |  |
| Cc1cc(C)c(C(=O)N2CCC(c3ccccc3)(c3nccn3Cc3ccccc3)CC2)c(C)c1 | 0.125 µM | > 4.65 µM | > 37 |  |  |
| CCOC(=O)N1CCC(c2ccccc2)(c2nccn2Cc2cccc(F)c2)CC1 |  | > 0.465 µM |  | > 4.65 µM |  |
| CC(C)OC(=O)N1CCC(c2ccccc2)(c2nccn2Cc2ccccc2)CC1 |  | > 0.465 µM |  | 0.201 µM |  |
| COC(=O)c1ccc(Cn2ccnc2C2(c3ccccc3)CCN(C(=O)c3ccccc3)CC2)cc1 |  | > 4.65 µM |  | 0.088 µM |  |
| O=C(OCc1ccccc1)N1CCC(c2ccccc2)(c2nccn2Cc2ccccc2)CC1 |  | > 0.465 µM |  | 0.121 µM |  |
| CCOC(=O)N1CCC(c2ccccc2)(c2nccn2Cc2ccc(OC)cc2)CC1 |  | > 4.65 µM |  | 0.201 µM |  |
| CCOC(=O)N1CCC(c2ccccc2)(c2nccn2C(C)c2ccccc2)CC1 (stereo not drawn) |  | > 0.465 µM |  | 0.062 µM |  |

| Compound | Ki [1] | Ki [2] | Ratio Ki [3] | Ki [4] | other results |
| --- | --- | --- | --- | --- | --- |
| CCOC(=O)N1CCC(c2ccccc2)(c2nccn2Cc2ccc(C(=O)OC)cc2)CC1 |  | > 0.465 µM |  | 0.025 µM |  |
| O=C(Cc1ccccc1)N1CCC(c2ccccc2)(c2nccn2Cc2ccccc2)CC1 |  | > 0.465 µM |  |  |  |
| COC(=O)N1CCC(c2ccccc2)(c2nccn2Cc2ccccc2)CC1 |  | > 4.65 µM |  |  |  |
| COCC(=O)N1CCC(c2ccccc2)(c2nccn2Cc2ccccc2)CC1 |  | > 0.465 µM |  | 0.622 µM |  |
| CCC(=O)N1CCC(c2ccccc2)(c2nccn2Cc2ccccc2)CC1 |  | > 0.465 µM |  |  |  |
| O=C(C1CC1)N1CCC(c2ccccc2)(c2nccn2Cc2ccccc2)CC1 | 0.023 µM | > 0.465 µM | > 20 |  |  |
| CCCOC(=O)N1CCC(c2ccccc2)(c2nccn2Cc2ccccc2)CC1 |  | > 0.465 µM |  | > 4.65 µM |  |
| CC(C)(C)C(=O)N1CCC(c2ccccc2)(c2nccn2Cc2ccccc2)CC1 |  | > 4.65 µM |  |  |  |
| CCOC(=O)N1CCC(c2ccccc2)(c2nccn2C/C=C/c2ccccc2)CC1 | 0.28 µM | > 0.465 µM | > 1.6 |  |  |
| CC(c1ccccc1)n1ccnc1C1(c2ccccc2)CCN(C(=O)c2ccccc2)CC1 (stereo not drawn) |  | > 4.65 µM |  | 0.334 µM |  |
| O=C(c1cc(C(F)(F)F)cc(C(F)(F)F)c1)N1CCC(c2ccccc2)(c2nccn2Cc2ccccc2)CC1 | 0.029 µM | > 0.465 µM | > 16 |  |  |
| CCOC(=O)N1CCC(c2ccccc2)(c2nccn2Cc2ccccc2)CC1 |  |  |  |  | Activity [5]: 10 mg/kg; Activity [6]: 30 mg/kg |
| CCOC(=O)N1CCC(c2ccccc2)(c2nccn2CC2CCCCC2)CC1 | 0.147 µM | > 0.465 µM | > 3.2 |  |  |
| CCOC(=O)N1CCC(c2ccccc2)(c2nccn2Cc2ccccn2)CC1 | 0.173 µM | > 0.465 µM | > 2.7 |  |  |
| CCN(CC)C(=O)c1ccc(Cn2ccnc2C2(c3ccccc3)CCN(C(=O)c3ccccc3)CC2)cc1 | 0.158 µM | > 4.65 µM | > 29 |  |  |
| O=C(OC1CCCCC1)N1CCC(c2ccccc2)(c2nccn2Cc2ccccc2)CC1 | 0.0074 µM | > 0.465 µM | > 63 | 0.121 µM | Ratio Ki [7]: 16 |
| COCC(=O)N1CCC(c2ccccc2)(c2nccn2C(C)c2ccccc2)CC1 (stereo not drawn) |  | > 4.65 µM |  | > 4.65 µM |  |
| CCOC(=O)N1CCC(c2ccccc2)(c2nccn2Cc2ccc3ccccc3c2)CC1 | 0.642 µM | > 0.465 µM | > 0.7 | 3.12 µM | Ratio Ki [7]: 4.8 |
